{
  "source": "PubChem BioAssay AID504677",
  "about": "(The Scripps Research Institute Molecular Screening Center, 2011)",
  "note": "Activity calls are given as the source filed them.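 The calls were made as follows: active = compounds with IC50 half-inhibiting concentration of 10 µM or lower; inactive = IC50 above 10 µM.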",
  "data": [
    {"tested_on": "E. coli V3065 expressing H. pylori AddAB, T4 phage, OD growth", "assay": "AddAB helicase-nuclease blockers, potency curves – absorbance, E. coli V3065, T4 phage, powder samples, late-stage follow-up (AID 504677)", "in_short": "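Test system: addAB+ E. coli strain V3065 / Probe or stimulus: T4 gene 2 mutant phage, MOI 0.02 / Doses: threefold dilution series from nominal top dose 118.6 µM / Schedule: 60 min compound-cell pre-incubation, then 18 h phage exposure at 37 °C / Signal: OD600 absorbance / Replicates: each concentration tested in triplicate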", "values": [
      {"smiles": "O=C(Nc1ncccn1)c1ccc([N+](=O)[O-])o1", "IC50": "7.54 µM"},
      {"smiles": "NC(=O)c1ccsc1NC(=O)COC(=O)c1ccc([N+](=O)[O-])o1", "IC50": "5.83 µM"},
      {"smiles": "C=CCn1c(Sc2ncc([N+](=O)[O-])s2)n[nH]c1=O", "IC50": "14.8 µM (inactive)"},
      {"smiles": "O=C(NCc1cccnc1)c1ccc([N+](=O)[O-])o1", "IC50": "18.9 µM (inactive)"},
      {"smiles": "N#Cc1c(NC(=O)c2ccc([N+](=O)[O-])o2)sc2c1CCC2", "IC50": "17.8 µM (inactive)"},
      {"smiles": "O=C(Nc1ccc(N2CCOCC2)cc1)c1ccc([N+](=O)[O-])o1", "IC50": "11.8 µM (inactive)"},
      {"smiles": "O=C(Nc1cccc(NC(=O)c2ccccc2Cl)c1)c1ccc([N+](=O)[O-])o1", "IC50": "> 13.2 µM (inactive)"},
      {"smiles": "O=C(OCC(=O)c1cccs1)c1ccc([N+](=O)[O-])o1", "IC50": "53.3 µM (inactive)"},
      {"smiles": "Cc1ccc2nc(/C(C#N)=C\\c3ccc([N+](=O)[O-])o3)[nH]c2c1", "IC50": "9.42 µM"},
      {"smiles": "CC(=O)Nc1ccc2nc(NC(=O)c3ccc([N+](=O)[O-])o3)sc2c1", "IC50": "> 119 µM (inactive)"},
      {"smiles": "Cc1cccnc1NC(=O)c1ccc([N+](=O)[O-])o1", "IC50": "19.6 µM (inactive)"},
      {"smiles": "CCn1cc(C(=O)O)c(=O)c2cnc(N3CCN(C(=S)Nc4ccccc4C(F)(F)F)CC3)nc21", "IC50": "35.5 µM (inactive)"}
    ]}
  ]
}
